Values after ≈ are worked out from the molar mass of the structure shown.
Columns and labels:
[1] = tested on: Staphylococcus epidermidis; experiment: Antibacterial activity against methicillin-sensitive Staphylococcus epidermidis ATCC 12228 after 18 to 24 hrs by two-fold serial dilution method; type: functional
Procedure, shortened: (§1)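 Agar two-fold dilution MIC. Compounds were dissolved in 0.1 N NaOH and water, then serially diluted in melted Mueller-Hinton agar, with top concentrations starting at 128. Plates were inoculated at about 10 cfu and incubated at 35 °C for 18–24 h. MIC was taken as the lowest concentration giving 90% inhibition of growth.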

[2] = tested on: Staphylococcus epidermidis; experiment: Antibacterial activity against methicillin-resistant Staphylococcus epidermidis 13-3 after 18 to 24 hrs by two-fold serial dilution method; type: functional
Procedure, shortened: (§2)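 Agar two-fold serial dilution in Mueller-Hinton agar. Strains came from the Chinese Center for Disease Control and Prevention. Compounds were dissolved in 0.1 N NaOH and water, then diluted in melted agar to final levels stepping down from 128. Plates were inoculated with bacterial cfu and incubated at 35 C for 18–24 h. MIC is the lowest concentration giving 90% growth inhibition.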

Staphylococcus aureus [3] = experiment: Antibacterial activity against methicillin-sensitive Staphylococcus aureus ATCC 29213 after 18 to 24 hrs by two-fold serial dilution method; type: functional; procedure, shortened: as §2
Staphylococcus aureus [4] = experiment: Antibacterial activity against methicillin-resistant Staphylococcus aureus ATCC 33591 after 18 to 24 hrs by two-fold serial dilution method; type: functional; procedure, shortened: as §2
Enterococcus faecalis [5] = experiment: Antibacterial activity against Enterococcus faecalis ATCC 29212 after 18 to 24 hrs by two-fold serial dilution method; type: functional; procedure, shortened: as §1
Enterococcus faecalis [6] = experiment: Antibacterial activity against Enterococcus faecalis ATCC 51299 after 18 to 24 hrs by two-fold serial dilution method; type: functional; procedure, shortened: as §1
Enterococcus faecium [7] = experiment: Antibacterial activity against Enterococcus faecium ATCC 700221 after 18 to 24 hrs by two-fold serial dilution method; type: functional; procedure, shortened: as §1
Enterococcus faecium [8] = experiment: Antibacterial activity against Enterococcus faecium 13-7 after 18 to 24 hrs by two-fold serial dilution method; type: functional; procedure, shortened: as §1
Escherichia coli [9] = experiment: Antibacterial activity against extended-spectrum beta-lactamase deficient Escherichia coli ATCC 25922 after 18 to 24 hrs by two-fold serial dilution method; type: functional; procedure, shortened: as §1
Escherichia coli [10] = experiment: Antibacterial activity against extended-spectrum beta-lactamase harboring Escherichia coli ATCC 35218 after 18 to 24 hrs by two-fold serial dilution method; type: functional; procedure, shortened: as §2
Klebsiella pneumoniae [11] = experiment: Antibacterial activity against extended-spectrum beta-lactamase harboring Klebsiella pneumoniae ATCC 700603 after 18 to 24 hrs by two-fold serial dilution method; type: functional; procedure, shortened: as §2
Klebsiella pneumoniae [12] = experiment: Antibacterial activity against extended-spectrum beta-lactamase deficient Klebsiella pneumoniae 15-2 after 18 to 24 hrs by two-fold serial dilution method; type: functional; procedure, shortened: as §1
Pseudomonas aeruginosa = experiment: Antibacterial activity against Pseudomonas aeruginosa ATCC 27853 after 18 to 24 hrs by two-fold serial dilution method; type: functional; procedure, shortened: as §1
[13] = tested on: Acinetobacter calcoaceticus; experiment: Antibacterial activity against Acinetobacter calcoaceticus ATCC 19606 after 18 to 24 hrs by two-fold serial dilution method; type: functional; procedure, shortened: as §1
Enterobacter cloacae = experiment: Antibacterial activity against Enterobacter cloacae ATCC 43560 after 18 to 24 hrs by two-fold serial dilution method; type: functional
Klebsiella aerogenes = experiment: Antibacterial activity against Enterobacter aerogenes ATCC 13048 after 18 to 24 hrs by two-fold serial dilution method; type: functional; procedure, shortened: as §1
Serratia marcescens = experiment: Antibacterial activity against Serratia marcescens ATCC 21074 after 18 to 24 hrs by two-fold serial dilution method; type: functional; procedure, shortened: as §1
Morganella morganii = experiment: Antibacterial activity against Morganella morganii ATCC 25830 after 18 to 24 hrs by two-fold serial dilution method; type: functional; procedure, shortened: as §1
Providencia rettgeri = experiment: Antibacterial activity against Providencia rettgeri ATCC 31052 after 18 to 24 hrs by two-fold serial dilution method; type: functional; procedure, shortened: as §1
Proteus vulgaris = experiment: Antibacterial activity against Proteus vulgaris ATCC 29905 after 18 to 24 hrs by two-fold serial dilution method; type: functional; procedure, shortened: as §1
Proteus mirabilis = experiment: Antibacterial activity against Proteus mirabilis 13-1 after 18 to 24 hrs by two-fold serial dilution method; type: functional; procedure, shortened: as §1
[14] = tested on: Stenotrophomonas maltophilia; experiment: Antibacterial activity against Stenotrophomonas maltophilia ATCC 13636 after 18 to 24 hrs by two-fold serial dilution method; type: functional; procedure, shortened: as §1
Citrobacter freundii = experiment: Antibacterial activity against extended-spectrum beta-lactamase harboring Citrobacter freundii ATCC 43864 after 18 to 24 hrs by two-fold serial dilution method; type: functional; procedure, shortened: as §2
Staphylococcus aureus [15] = experiment: Potency index, ratio of ciprofloxacin MIC90 to compound MIC90 for methicillin-sensitive Staphylococcus aureus ATCC 29213; type: functional
[16] = tested on: Staphylococcus epidermidis; experiment: Potency index, ratio of ciprofloxacin MIC90 to compound MIC90 for methicillin-sensitive Staphylococcus epidermidis ATCC 12228; type: functional
Enterococcus faecalis [17] = experiment: Potency index, ratio of ciprofloxacin MIC90 to compound MIC90 for Enterococcus faecalis ATCC 29212; type: functional
Enterococcus faecalis [18] = experiment: Potency index, ratio of ciprofloxacin MIC90 to compound MIC90 for Enterococcus faecalis ATCC 51299; type: functional
Staphylococcus aureus [19] = experiment: Potency index, ratio of levofloxacin MIC90 to compound MIC90 for methicillin-sensitive Staphylococcus aureus ATCC 29213; type: functional
[20] = tested on: Staphylococcus epidermidis; experiment: Potency index, ratio of levofloxacin MIC90 to compound MIC90 for methicillin-sensitive Staphylococcus epidermidis ATCC 12228; type: functional
Enterococcus faecalis [21] = experiment: Potency index, ratio of levofloxacin MIC90 to compound MIC90 for Enterococcus faecalis ATCC 29212; type: functional
Enterococcus faecalis [22] = experiment: Potency index, ratio of levofloxacin MIC90 to compound MIC90 for Enterococcus faecalis ATCC 51299; type: functional
[23] = tested on: Mycobacterium tuberculosis; experiment: Antimycobacterial activity against Mycobacterium tuberculosis H37Rv after 7 days; type: functional; conditions: 168 h
Procedure, shortened: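 Rapid direct susceptibility test in 48-well plates. Two-fold dilutions of compound from DMSO stocks were mixed with an equal volume of bacterial suspension. Medium-only wells served as growth controls and water-only wells as no-growth controls. Plates were sealed and held at 37 C in a humid box, and controls were checked at 3 days. MIC (90% growth inhibition) was read visually by high-magnification observation of the cells and re-read at 7 days.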

[24] = Cytotoxicity against African green monkey Vero cells assessed as reduction in cell viability after 72 hrs by MTT assay; type: cell-based; conditions: chlorocebus sabaeus
Procedure, shortened: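 VERO cells were kept in MEM with Earle's salts and 10% FBS at 37 °C, 5% CO2. They were seeded in 96-well plates and allowed to recover for 24 h. Cells were then exposed to compounds in DMSO over a series from 1000 down to 4 for 72 h. Viability was read by MTT, and CC50 was calculated by Bliss analysis.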

[25] = Cmax in ICR mouse at 50 mg/kg, po administered as single dose by HPLC analysis; type: ADME, organism-based; design: dose 50 mg/kg, route oral; conditions: in vivo
Procedure, shortened: (§3)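 Mice (3 per group), fasted overnight, given a single oral dose of 50 mg/kg as a suspension in 0.5% CMC. Jugular vein blood taken at 0.25, 0.5, 1, 2, 4, 6, 8 and 24 h. Serum proteins precipitated with acetonitrile and centrifuged; the dried supernatant was redissolved in acetonitrile for HPLC. PK parameters were derived directly from the concentration–time data.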

[26] = Tmax in ICR mouse at 50 mg/kg, po administered as single dose by HPLC analysis; type: ADME, organism-based; conditions: in vivo; procedure, shortened: as §3
[27] = AUC (0 to infinity) in ICR mouse at 50 mg/kg, po administered as single dose by HPLC analysis; type: ADME, organism-based; design: dose 50 mg/kg, route oral, time infinity; conditions: in vivo; procedure, shortened: as §3
[28] = Elimination half life in ICR mouse at 50 mg/kg, po administered as single dose by HPLC analysis; type: ADME, organism-based; conditions: in vivo, read-out: beta t1/2 (converted)
[29] = Half life in mouse microsomes; type: ADME, Microsome
[30] = tested on: Mycobacterium tuberculosis; experiment: Potency index, ratio of ciprofloxacin MIC90 to compound MIC90 for Mycobacterium tuberculosis H37Rv; type: functional
[31] = tested on: Mycobacterium tuberculosis; experiment: Potency index, ratio of rifampicin MIC90 to compound MIC90 for Mycobacterium tuberculosis H37Rv; type: functional

| Compound | MIC90 [1] | MIC90 [2] | MIC90 (Staphylococcus aureus [3]) | MIC90 (Staphylococcus aureus [4]) | MIC90 (Enterococcus faecalis [5]) | MIC90 (Enterococcus faecalis [6]) | MIC90 (Enterococcus faecium [7]) | MIC90 (Enterococcus faecium [8]) | MIC90 (Escherichia coli [9]) | MIC90 (Escherichia coli [10]) | MIC90 (Klebsiella pneumoniae [11]) | MIC90 (Klebsiella pneumoniae [12]) | MIC90 (Pseudomonas aeruginosa) | MIC90 [13] | MIC90 (Enterobacter cloacae) | MIC90 (Klebsiella aerogenes) | MIC90 (Serratia marcescens) | MIC90 (Morganella morganii) | MIC90 (Providencia rettgeri) | MIC90 (Proteus vulgaris) | also measured |
| --- | --- | --- | --- | --- | --- | --- | --- | --- | --- | --- | --- | --- | --- | --- | --- | --- | --- | --- | --- | --- | --- |
| CO/N=C1\C(=O)N(CCCN2CCN(c3cc4c(cc3F)c(=O)c(C(=O)O)cn4C3CC3)CC2)c2ccc(C)cc21 | 0.06 µg/mL (≈ 0.107 µM) | 1 µg/mL (≈ 1.78 µM) | 0.06 µg/mL (≈ 0.107 µM) | 0.06 µg/mL (≈ 0.107 µM) | 0.5 µg/mL (≈ 0.89 µM) | 0.5 µg/mL (≈ 0.89 µM) | 2 µg/mL (≈ 3.56 µM) | 8 µg/mL (≈ 14.2 µM) | ≤ 0.03 µg/mL | ≤ 0.03 µg/mL | 0.25 µg/mL (≈ 0.445 µM) | ≤ 0.03 µg/mL | 0.5 µg/mL (≈ 0.89 µM) | 0.25 µg/mL (≈ 0.445 µM) | ≤ 0.03 µg/mL | ≤ 0.03 µg/mL | 0.06 µg/mL (≈ 0.107 µM) | ≤ 0.03 µg/mL | ≤ 0.03 µg/mL | ≤ 0.03 µg/mL | MIC90 (Proteus mirabilis): ≤ 0.03 µg/mL; MIC90 [14]: ≤ 0.03 µg/mL; MIC90 (Citrobacter freundii): ≤ 0.03 µg/mL; Ratio (Staphylococcus aureus [15]): 2 - 64; Ratio [16]: 2 - 64; Ratio (Enterococcus faecalis [17]): 2 - 64; Ratio (Enterococcus faecalis [18]): 2 - 64; Ratio (Staphylococcus aureus [19]): 2 - 64; Ratio [20]: 2 - 64; Ratio (Enterococcus faecalis [21]): 2 - 64; Ratio (Enterococcus faecalis [22]): 2 - 64; MIC90 [23]: 0.78 µg/mL (≈ 1.39 µM); CC50 at 72 h [24]: 256 µg/mL (≈ 456 µM); Cmax [25]: 832 ng/mL; Tmax [26]: 1.2 h; AUC(0-inf) [27]: 2860 ng·h/mL; half-life [28]: 3.3 h; half-life [29]: 0.283 h |
| Cc1ccc2c(c1)C(=O)C(=O)N2CCCN1CCN(c2cc3c(cc2F)c(=O)c(C(=O)O)cn3C2CC2)CC1 | 0.125 µg/mL (≈ 0.235 µM) | 2 µg/mL (≈ 3.76 µM) | 0.125 µg/mL (≈ 0.235 µM) | 0.125 µg/mL (≈ 0.235 µM) | 0.5 µg/mL (≈ 0.939 µM) | 0.5 µg/mL (≈ 0.939 µM) | 4 µg/mL (≈ 7.51 µM) | 32 µg/mL (≈ 60.1 µM) | ≤ 0.03 µg/mL | ≤ 0.03 µg/mL | 1 µg/mL (≈ 1.88 µM) | 0.06 µg/mL (≈ 0.113 µM) | 2 µg/mL (≈ 3.76 µM) | 0.25 µg/mL (≈ 0.469 µM) | ≤ 0.03 µg/mL | 0.06 µg/mL (≈ 0.113 µM) | 0.25 µg/mL (≈ 0.469 µM) | ≤ 0.03 µg/mL | ≤ 0.03 µg/mL | ≤ 0.03 µg/mL | MIC90 (Proteus mirabilis): ≤ 0.03 µg/mL; MIC90 [14]: 0.06 µg/mL (≈ 0.113 µM); MIC90 (Citrobacter freundii): ≤ 0.03 µg/mL; MIC90 [23]: 0.1 µg/mL (≈ 0.188 µM); CC50 at 72 h [24]: 64 µg/mL (≈ 120 µM); Ratio [30]: 4; Ratio [31]: 8; Cmax [25]: 1230 ng/mL; Tmax [26]: 1.3 h; AUC(0-inf) [27]: 4990 ng·h/mL; half-life [28]: 4.1 h; half-life [29]: 0.517 h |

Reference: ChEMBL document CHEMBL4270565, “Design, synthesis and antimicrobial evaluation of propylene-tethered ciprofloxacin-isatin hybrids” (Eur J Med Chem, 2018)
